Data published in ChEMBL document CHEMBL4270530, “Surmounting the resistance against EGFR inhibitors through the development of thieno[2,3-d]pyrimidine-based dual EGFR/HER2 inhibitors” (Eur J Med Chem, 2018).

Columns and labels:
Type in all cases: functional
HOP-92 = assay: Growth inhibition of human HOP92 cells assessed as cell growth at 10 uM incubated for 48 hrs by sulforhodamine B assay relative to control; settings: HOP-92, 48 h, read-out: Activity
Procedure, shortened: (§1)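 NCI-60 one-dose screen run by the NCI Developmental Therapeutics Program at a single 10 µM concentration; growth percent read from the one-dose mean graph.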

HCC 2998 = assay: Growth inhibition of human HCC2998 cells assessed as cell growth at 10 uM incubated for 48 hrs by sulforhodamine B assay relative to control; settings: HCC 2998, 48 h, read-out: Activity; procedure, shortened: as §1
SW-620 = assay: Growth inhibition of human SW620 cells assessed as cell growth at 10 uM incubated for 48 hrs by sulforhodamine B assay relative to control; settings: SW-620, 48 h, read-out: Activity
Procedure, shortened: (§2)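 NCI-60 single-dose screen at 10 µM run by the NCI Developmental Therapeutics Program; growth percent read from the one-dose mean graph, with percent inhibition approximated from those growth-percent values.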

OVCAR-5 = assay: Growth inhibition of human OVCAR5 cells assessed as cell growth at 10 uM incubated for 48 hrs by sulforhodamine B assay relative to control; settings: OVCAR-5, 48 h, read-out: Activity; procedure, shortened: as §1
SK-MEL-2 = assay: Growth inhibition of human SK-MEL-2 cells assessed as cell growth at 10 uM incubated for 48 hrs by sulforhodamine B assay relative to control; settings: SK-MEL-2, 48 h, read-out: Activity; procedure, shortened: as §1
NCI-H322M = assay: Growth inhibition of human NCI-H322M cells at 10 uM incubated for 48 hrs by sulforhodamine B assay relative to control; settings: read-out: GI; procedure, shortened: as §1
NCI/ADR-RES = assay: Growth inhibition of human NCI/ADR-RES cells assessed as cell growth at 10 uM incubated for 48 hrs by sulforhodamine B assay relative to control; settings: read-out: Activity; procedure, shortened: as §1
SNB-75 = assay: Growth inhibition of human SNB75 cells assessed as cell growth at 10 uM incubated for 48 hrs by sulforhodamine B assay relative to control; settings: SNB-75, 48 h, read-out: Activity; procedure, shortened: as §2
786-0 = assay: Growth inhibition of human 786-0 cells assessed as cell growth at 10 uM incubated for 48 hrs by sulforhodamine B assay relative to control; settings: 786-0, 48 h, read-out: Activity; procedure, shortened: as §1
A498 = assay: Growth inhibition of human A498 cells assessed as cell growth at 10 uM incubated for 48 hrs by sulforhodamine B assay relative to control; settings: A498, 48 h, read-out: Activity; procedure, shortened: as §1
OVCAR-8 = assay: Growth inhibition of human OVCAR8 cells assessed as cell growth at 10 uM incubated for 48 hrs by sulforhodamine B assay relative to control; settings: OVCAR-8, 48 h, read-out: Activity; procedure, shortened: as §1
NCI-H522 = assay: Growth inhibition of human NCI-H522 cells assessed as cell growth at 10 uM incubated for 48 hrs by sulforhodamine B assay relative to control; settings: NCI-H522, 48 h, read-out: Activity; procedure, shortened: as §1
SF-295 = assay: Growth inhibition of human SF295 cells assessed as cell growth at 10 uM incubated for 48 hrs by sulforhodamine B assay relative to control; settings: SF-295, 48 h, read-out: Activity; procedure, shortened: as §1
HCT-15 = assay: Growth inhibition of human HCT15 cells assessed as cell growth at 10 uM incubated for 48 hrs by sulforhodamine B assay relative to control; settings: HCT-15, 48 h, read-out: Activity; procedure, shortened: as §1
MDA-MB-468 = assay: Growth inhibition of human MDA-MB-468 cells at 10 uM incubated for 48 hrs by sulforhodamine B assay relative to control; settings: MDA-MB-468, 48 h, read-out: GI; procedure, shortened: as §1
OVCAR-4 = assay: Growth inhibition of human OVCAR4 cells assessed as cell growth at 10 uM incubated for 48 hrs by sulforhodamine B assay relative to control; settings: OVCAR-4, 48 h, read-out: Activity; procedure, shortened: as §1
TK-10 = assay: Growth inhibition of human TK10 cells at 10 uM incubated for 48 hrs by sulforhodamine B assay relative to control; settings: TK-10, 48 h, read-out: GI; procedure, shortened: as §2
NCI-H226 = assay: Growth inhibition of human NCI-H226 cells assessed as cell growth at 10 uM incubated for 48 hrs by sulforhodamine B assay relative to control; settings: NCI-H226, 48 h, read-out: Activity; procedure, shortened: as §1
IGROV-1 = assay: Growth inhibition of human IGROV1 cells at 10 uM incubated for 48 hrs by sulforhodamine B assay relative to control; settings: IGROV-1, 48 h, read-out: GI; procedure, shortened: as §1
CCRF-CEM = assay: Growth inhibition of human CCRF-CEM cells assessed as cell growth at 10 uM incubated for 48 hrs by sulforhodamine B assay relative to control; settings: read-out: Activity; procedure, shortened: as §1
EKVX = assay: Growth inhibition of human EKVX cells at 10 uM incubated for 48 hrs by sulforhodamine B assay relative to control; settings: read-out: GI; procedure, shortened: as §1
HL-60(TB) = assay: Growth inhibition of human HL-60(TB) cells assessed as cell growth at 10 uM incubated for 48 hrs by sulforhodamine B assay relative to control; settings: HL-60, 48 h, read-out: Activity
Procedure, shortened: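 Single-dose (10 µM) screen across the full NCI-60 panel, run by the NCI Developmental Therapeutics Program. Read-out is growth percent relative to untreated control, taken from the NCI one-dose mean graph.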

NCI-H23 = assay: Growth inhibition of human NCI-H23 cells assessed as cell growth at 10 uM incubated for 48 hrs by sulforhodamine B assay relative to control; settings: NCI-H23, 48 h, read-out: Activity; procedure, shortened: as §1
UO-31 = assay: Growth inhibition of human UO31 cells assessed as cell growth at 10 uM incubated for 48 hrs by sulforhodamine B assay relative to control; settings: UO-31, 48 h, read-out: Activity; procedure, shortened: as §2
UACC-62 = assay: Growth inhibition of human UACC62 cells assessed as cell growth at 10 uM incubated for 48 hrs by sulforhodamine B assay relative to control; settings: UACC-62, 48 h, read-out: Activity; procedure, shortened: as §2
HOP-62 = assay: Growth inhibition of human HOP62 cells assessed as cell growth at 10 uM incubated for 48 hrs by sulforhodamine B assay relative to control; settings: HOP-62, 48 h, read-out: Activity; procedure, shortened: as §1
SR = assay: Growth inhibition of human SR cells assessed as cell growth at 10 uM incubated for 48 hrs by sulforhodamine B assay relative to control; settings: read-out: Activity; procedure, shortened: as §2
MOLT-4 = assay: Growth inhibition of human MOLT4 cells assessed as cell growth at 10 uM incubated for 48 hrs by sulforhodamine B assay relative to control; settings: MOLT-4, 48 h, read-out: Activity; procedure, shortened: as §1
OVCAR-3 = assay: Growth inhibition of human OVCAR3 cells assessed as cell growth at 10 uM incubated for 48 hrs by sulforhodamine B assay relative to control; settings: OVCAR-3, 48 h, read-out: Activity; procedure, shortened: as §1
MCF7 = assay: Growth inhibition of human MCF7 cells assessed as cell growth at 10 uM incubated for 48 hrs by sulforhodamine B assay relative to control; settings: MCF7, 48 h, read-out: Activity; procedure, shortened: as §1
SF-539 = assay: Growth inhibition of human SF539 cells assessed as cell growth at 10 uM incubated for 48 hrs by sulforhodamine B assay relative to control; settings: SF-539, 48 h, read-out: Activity; procedure, shortened: as §1

`O=[N+]([O-])c1ccc(-c2cc3c(Nc4ccc(OCc5cccc(F)c5)c(Cl)c4)ncnc3s2)cc1` gave a growth at 10 µM (HOP-92) of 82.1%, a growth at 10 µM (HCC 2998) of 97.3% and a growth at 10 µM (SW-620) of 93.5%. The growth at 10 µM (OVCAR-5) was 101%, the growth at 10 µM (SK-MEL-2) was 86.2% and the inhibition of growth at 10 µM (NCI-H322M) was 15%. It also gave a growth at 10 µM (NCI/ADR-RES) of 80.5%, a growth at 10 µM (SNB-75) of 98.5% and a growth at 10 µM (786-0) of 95.4%. The growth at 10 µM (A498) was 84.8%, the growth at 10 µM (OVCAR-8) was 70.3% and the growth at 10 µM (NCI-H522) was 68.3%. It also gave a growth at 10 µM (SF-295) of 69.7%, a growth at 10 µM (HCT-15) of 63.4% and an inhibition of growth at 10 µM (MDA-MB-468) of 40%. For the same compound, the growth at 10 µM (OVCAR-4) was 89.6%, the inhibition of growth at 10 µM (TK-10) was 30% and the growth at 10 µM (NCI-H226) was 86.4%. For the same compound, the inhibition of growth at 10 µM (IGROV-1) was 12%, the growth at 10 µM (CCRF-CEM) was 68.6% and the inhibition of growth at 10 µM (EKVX) was 20%. It also gave a growth at 10 µM (HL-60(TB)) of 79.2%, a growth at 10 µM (NCI-H23) of 73.1% and a growth at 10 µM (UO-31) of 59.2%. It also gave a growth at 10 µM (UACC-62) of 79.1%, a growth at 10 µM (HOP-62) of 94.7% and a growth at 10 µM (SR) of 68.6%. It also gave a growth at 10 µM (MOLT-4) of 65.7%, a growth at 10 µM (OVCAR-3) of 34.5% and a growth at 10 µM (MCF7) of 78.9%. The growth at 10 µM (SF-539) was 99.2%.

`Nc1ccc(-c2cc3c(Nc4ccc(OCc5cccc(F)c5)c(Cl)c4)ncnc3s2)cc1` was tested, and the growth at 10 µM (HOP-92) was 45.8%, the growth at 10 µM (HCC 2998) was 38.6% and the growth at 10 µM (SW-620) was 74.1%. For the same compound, the growth at 10 µM (OVCAR-5) was 77.9%, the growth at 10 µM (SK-MEL-2) was 25.4% and the inhibition of growth at 10 µM (NCI-H322M) was 75%. For the same compound, the growth at 10 µM (NCI/ADR-RES) was 50.4%, the growth at 10 µM (SNB-75) was 87.2% and the growth at 10 µM (786-0) was 37.2%. It also gave a growth at 10 µM (A498) of 39.3%, a growth at 10 µM (OVCAR-8) of 63.1% and a growth at 10 µM (NCI-H522) of 13.1%. For the same compound, the growth at 10 µM (SF-295) was 47.8%, the growth at 10 µM (HCT-15) was 32.9% and the inhibition of growth at 10 µM (MDA-MB-468) was 85%. The growth at 10 µM (OVCAR-4) was 54.8%, the inhibition of growth at 10 µM (TK-10) was 70% and the growth at 10 µM (NCI-H226) was 53.5%. The inhibition of growth at 10 µM (IGROV-1) was 60%, the growth at 10 µM (CCRF-CEM) was 23.9% and the inhibition of growth at 10 µM (EKVX) was 80%. For the same compound, the growth at 10 µM (HL-60(TB)) was 48.2%, the growth at 10 µM (NCI-H23) was 68.6% and the growth at 10 µM (UO-31) was 19.6%. For the same compound, the growth at 10 µM (UACC-62) was 55.7%, the growth at 10 µM (HOP-62) was 62.3% and the growth at 10 µM (SR) was 14.5%. The growth at 10 µM (MOLT-4) was 30%, the growth at 10 µM (OVCAR-3) was 46.6% and the growth at 10 µM (MCF7) was 26.2%. It also gave a growth at 10 µM (SF-539) of 57.4%.
